Data from ChEMBL document CHEMBL1629529, “Design, synthesis, and evaluation of diarylpyridines and diarylanilines as potent non-nucleoside HIV-1 reverse transcriptase inhibitors” (J Med Chem, 2010).

What was measured:
[1] = test system: Human immunodeficiency virus 1; test: Antiviral activity against HIV1; type: functional, organism-based
[2] = Cytotoxicity in human TZM-bl cells after 4 day by XTT assay; type: cell-based; conditions: 96 h
[3] = test system: Human immunodeficiency virus 1; test: Antiviral activity against HIV1 3B infected in human MT2 cells assessed as reduction in p24 antigen level after 4 days by ELISA; type: functional, organism-based
Procedure, shortened: (§1)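 MT-2 cells (10^4/well) were infected with 100 TCID50 virus in RPMI 1640 with 10% FBS, with or without graded compound concentrations, overnight. Supernatant was then replaced with compound-free medium. On day 4 post-infection, supernatant was mixed 1:1 with 5% Triton X-100 and p24 antigen was quantified by ELISA. Percent inhibition was converted to EC50 with CalcuSyn. Tested at least in triplicate.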

MT2 = test: (§2) Cytotoxicity in human MT2 cells after 4 day by XTT assay; type: cell-based; conditions: mt2, 96 h
Procedure, shortened: (§3)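 MT-2 cells (5 · 10^5/mL) were mixed with an equal volume of graded compound concentrations and incubated 4 days at 37 °C. XTT solution (1 mg/mL) containing 0.02 μM phenazine methosulphate was then added. After 4 h, absorbance at 450 nm was read.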

[4] = test system: Human immunodeficiency virus 1; test: Antiviral activity against HIV1 NL4-3 infected in human TZM-bl cells after 2 days by luciferase reporter gene assay
[5] = Selectivity index, ratio of CC50 for human TZM-bl cells to EC50 for HIV1 NL4-3; type: toxicity, cell-based; conditions: for Ratio CC50/EC50: tzm-bl
[6] = Selectivity index, ratio of CC50 for human MT2 cells to EC50 for HIV1 3B; type: toxicity, cell-based; conditions: for Ratio CC50/EC50: mt2
Procedure, shortened: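 SI = CC50/EC50 (p24 ELISA). XTT (1 mg/mL) containing 0.02 μM PMS was added for 4 h, then absorbance was read at 450 nm. CC50 was calculated with CalcuSyn.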

[7] = test system: Human immunodeficiency virus 1; test: Resistance index, ratio of EC50 for multidrug resistant HIV1 RTMDR to EC50 for wild type HIV1 NL4-3; type: functional
[8] = test system: Human immunodeficiency virus 1; test: Antiviral activity against multidrug resistant HIV1 A17 containing reverse transcripatseK103N and Y181C mutation infected in human MT2 cells assessed as reduction in p24 antigen level after 4 days by ELISA; type: functional, organism-based; conditions: Human immunodeficiency virus 1, A17, MT2, 96 h; procedure, shortened: as §1
[9] = test system: Human immunodeficiency virus 1; test: Resistance index, ratio of EC50 for multidrug resistant HIV1 A17 to EC50 for wild type HIV1 3B; type: functional
[10] = test system: Human immunodeficiency virus 1; test: Antiviral activity against multidrug resistant HIV1 RTMDR containing reverse transcriptase L74V, M41L, V106A and T215Y mutant infected in human TZM-bl cells after 2 days by luciferase reporter gene assay; conditions: Human immunodeficiency virus 1, RTMDR, 48 h
[11] = as §2; type: cell-based; conditions: MT2 cells; procedure, shortened: as §3
[12] = test system: Human immunodeficiency virus 1; test: Antiviral activity against multidrug resistant HIV1 RTMDR containing reverse transcriptase L74V, M41L, V106A and T215Y mutant infected in human TZM-bl cells after 4 days by luciferase reporter gene assay; type: functional, organism-based; conditions: Human immunodeficiency virus 1, RTMDR, 96 h
[13] = Human immunodeficiency virus 1, 3B, MT2, 96 h, read-out: EC50
[14] = Human immunodeficiency virus 1, NL4-3, TZM-bl, 48 h, read-out: EC50

EC50 [1] [nM]	EC50 ([3]; mt2)	SMILES	CC50 [2] [nM]	EC50 [3, 13] [nM]	CC50 (MT2) [nM]	EC50 [4, 14] [nM]	Ratio CC50/EC50 [5]	Ratio CC50/EC50 [6]	Ratio EC50 [7]	EC50 [8] [nM]	Ratio EC50 [9]	EC50 [10] [nM]	CC50 at 96 h [11] [nM]	EC50 ([4]; tzm-bl)	EC50 [12] [nM]	selectivity ratio ([6]; MT2 cells, read-out: Ratio CC50/EC50)	selectivity ratio ([5]; TZM-bl cells, read-out: Ratio CC50/EC50)
3		Cc1cc(C#N)cc(C)c1Oc1cc(Nc2ccc(C#N)cc2)c(N)cc1[N+](=O)[O-]															
		CC(=O)/C=C/c1cc(C)c(Oc2cc(Nc3ccc(C#N)cc3)c(N)cc2[N+](=O)[O-])c(C)c1	5880	47	22600	6.33											
		Cc1cc(Br)cc(C)c1Oc1ccc(N)c(Nc2ccc(C#N)cc2)n1	15500	33	9610	7.29	2132	291	0.93	3490	106	6.8					
		Cc1cc(Br)cc(C)c1Oc1ccc([N+](=O)[O-])c(Nc2ccc(C#N)cc2)n1	> 45700	45	65100	50.2	> 909	1447	1.55	> 10000	>222	77.6					
		C=CCc1cc(C)c(Oc2ccc([N+](=O)[O-])c(Nc3ccc(C#N)cc3)n2)c(C)c1		1340				27.37					39700	Not Active			
		C=CCc1cc(C)c(Oc2ccc(N)c(Nc3ccc(C#N)cc3)n2)c(C)c1	8460	67	14000	6.89	1228	209	2.23	> 10000	> 149				15.4		
	Not Active	Cc1cc(C#CC2CC2)cc(C)c1Oc1ccc([N+](=O)[O-])c(Nc2ccc(C#N)cc2)n1				> 47200											
		Cc1cc(C#CC2CC2)cc(C)c1Oc1ccc(N)c(Nc2ccc(C#N)cc2)n1	7450	410	5710	91.2	82	14	1.34	> 10000	> 24				121		
		Cc1cc(C(O)C[N+](=O)[O-])cc(C)c1Oc1ccc([N+](=O)[O-])c(Nc2ccc(C#N)cc2)n1 (stereo not drawn)	> 44500	1710	27100	308	> 145	16									
		Cc1cc(C(O)C[N+](=O)[O-])cc(C)c1Oc1ccc(N)c(Nc2ccc(C#N)cc2)n1.Cl (stereo not drawn)	7020	68	20600	10.1	695	303									
		Cc1cc(/C=C/C(=O)O)cc(C)c1Oc1ccc([N+](=O)[O-])c(Nc2ccc(C#N)cc2)n1	27800	8120	34800	14900											
		Cc1cc(/C=C/C(=O)O)cc(C)c1Oc1ccc(N)c(Nc2ccc(C#N)cc2)n1	18000	630	15700	600											
		CC(=O)/C=C/c1cc(C)c(Oc2ccc([N+](=O)[O-])c(Nc3ccc(C#N)cc3)n2)c(C)c1	> 46700	608	> 47900	24.4											
		CC(=O)CCc1cc(C)c(Oc2ccc(N)c(Nc3ccc(C#N)cc3)n2)c(C)c1	9250	55	18400	1.95	4744		1.64	730	13				3.2	1840	
		Cc1cc(/C=C/C#N)cc(C)c1Oc1ccc([N+](=O)[O-])c(Nc2ccc(C#N)cc2)n1	> 48700	49	> 100000	8	> 6082	> 2041	1.85	> 10000	> 204				14.8		
		Cc1cc(/C=C/C#N)cc(C)c1Oc1ccc(N)c(Nc2ccc(C#N)cc2)n1	9750	< 14	5630	0.71	13732	> 402	0.83	200	14				0.59		
		Cc1cc(/C=C/C#N)cc(C)c1Oc1ccc([N+](=O)[O-])c(Nc2ccc(C#N)cc2)c1	> 48800	37	> 100000	10.4		> 2702	1.63	> 10000	>270	17					4690
		Cc1cc(/C=C/C#N)cc(C)c1Oc1ccc(N)c(Nc2ccc(C#N)cc2)c1	25000	< 14	8830	0.55	45455	> 631	3.25	600	43	1.79					
		CC(=O)/C=C/c1cc(C)c(Oc2cc(Nc3ccc(C#N)cc3)c([N+](=O)[O-])cc2[N+](=O)[O-])c(C)c1	24400	350	> 100000	146	167	> 286									
		Cc1cc(/C=C/C#N)cc(C)c1Oc1cc(Nc2ccc(C#N)cc2)c([N+](=O)[O-])cc1[N+](=O)[O-]	> 44000	370	21700	97.1	> 453	59.35									
		Cc1cc(/C=C/C#N)cc(C)c1Oc1cc(Nc2ccc(C#N)cc2)c(N)cc1[N+](=O)[O-]	> 47100	< 14	88200	0.38	> 123842	> 6298	2.29	95	6.79				0.87		
		Cc1cc(/C=C/C#N)cc(C)c1Oc1cc(Nc2ccc(C#N)cc2)c(N)cc1N	14400	< 14	18900	4.3	3356	> 1353	0.47	3050	128				2		
		C#Cc1cc(C)c(Oc2ccc([N+](=O)[O-])c(Nc3ccc(C#N)cc3)n2)c(C)c1							1.94	> 10000	> 40				215		
		C#Cc1cc(C)c(Oc2ccc(N)c(Nc3ccc(C#N)cc3)n2)c(C)c1							1.34	1430	34				9		
		Cc1cc(I)cc(C)c1Oc1ccc(N)c(Nc2ccc(C#N)cc2)n1							0.67	1930	36						
		Cc1cc(C#N)cc(C)c1Oc1ccc(N)c(Nc2ccc(C#N)cc2)n1		15	> 100000		13206	> 6667	1.41	390	26						
		Cc1cc(I)cc(C)c1Oc1ccc([N+](=O)[O-])c(Nc2ccc(C#N)cc2)n1							1.55	> 10000	>127						
		Cc1cc(C#N)cc(C)c1Oc1nc(Nc2ccc(C#N)cc2)nc(N)c1Br [ETRAVIRINE]	8960	41	50700					330					1		
